Data published in ChEMBL document CHEMBL4513216, “Probing the Open Global Health Chemical Diversity Library for Multistage-Active Starting Points for Next-Generation Antimalarials” (ACS Infect Dis, 2020).

Assay: Toxicity liver stage against HepG2, at 10uM
Assay type: cell-based
Parameters: test concentration 10 uM, cell line HepG2-A16-CD81EGFP
Settings: human, HepG2-A16-CD81EGFP cells; read-out: INHIBITION
Outline: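 Uninfected HepG2-A16-CD81EGFP cells, 3 × 10^3 per well, 1536-well, plated on prespotted compound at 10 μM final, parasite-free screening media added to match infected plates; puromycin 10 μM positive, DMSO 0.5% negative; run in parallel with 48 h PbLuc assay at 37 °C, 5% CO2; viability by CellTiter-Glo luminescence, normalized to controls.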

Compound | cytotoxicity at 10 µM [%]
Cc1nn(C)c(C)c1C(=O)N1CCOCC1CC(=O)c1ccco1 (stereo unspecified) | -11.4
OCC1CN(Cc2nc(C(F)(F)F)cs2)c2ccccc2O1 (stereo unspecified) | 3.97
Cc1ccc(C(=O)N2CC(=O)N(Cc3ccco3)CC(O)C2)cc1 (stereo unspecified) | -0.817
Cn1ccc(C(=O)N2CCOC(c3ccccn3)C2)cc1=O (stereo unspecified) | -31.4
CCSc1ncc(CN2CCN(c3nc(C)cnc3C)CC2)cn1 | 5.84
CC(=O)N1CCC(NC(=O)c2cc(Cl)ccc2-n2cnnn2)CC1 | 8.72
Cc1ccc(CN2CCC3(CC2)C(=O)N(CCO)CCN3C)o1 | -1.63
CCS(=O)(=O)NCC(=O)NC1(C)CCc2ccccc2C1 (stereo unspecified) | 2.22
COc1ccnc(N2CCCN(c3nc(C4CC4)ns3)CC2)n1 | 0.142
CSCCC(NC(=O)c1ccc2ccccc2n1)C(=O)NC1CC1 (stereo unspecified) | -7.03
CCCN(Cc1ccc(C#N)cc1)Cc1nnsc1Cl | -58.4
Cc1cc(C(=O)NCc2ccnc(N(C)C)c2)c(C)o1 | -2.43
Cc1ccc(C2CSCCN2C(=O)c2cc(C(N)=O)cs2)o1 (stereo unspecified) | 5.48
Cc1nc(C)c(-c2ccn(CC(=O)Nc3cnn(C)n3)n2)s1 | 74
Cc1cc(C)n2c(CNCc3ccc(OC(F)F)cc3)cnc2n1 | -145
CCOC[C@@H]1CC[C@H]2[C@H](CCN2C(=O)c2cnccn2)O1 | -10.6
Cc1ccc(C2COCCN2C(=O)c2ccc(N(C)C)cc2)o1 (stereo unspecified) | 4
CCC(O)(CNCc1ccncc1)c1ccc(Br)cc1 (stereo unspecified) | -8.64
CS(=O)(=O)N1C[C@H]2CC[C@@H](C1)N(C(=O)Cn1ccc3ccccc31)C2 | -1.38
O=C(CN1CCCCCCC1=O)NCc1ccccn1 | -15.3
COCc1nn(CC2CC2)c2c1CN(Cc1ccco1)CC2 | 2.35
Cc1cc(NCCOCCS(C)(=O)=O)nc2ccccc12 | 4.4
CC[C@@]1(O)CCN(C(=O)c2ccc(SC)cc2)C[C@H]1O | -17.5

Compound | cytotoxicity at 10 µM [%]
O=c1cc(Cn2cncn2)nc2n1CCCN(Cc1ccc(F)cc1)C2 | 4.43
CCSc1nsc(NC(=O)COc2ccc3c(c2)OCO3)n1 | 2.03
NC(=O)C1(Cc2ccc(-c3ccccc3)cc2)CCCNC1 (stereo unspecified) | 0.772
CN1CCCC(Cc2nccnc2Cl)CC1 (stereo unspecified) | 0.368
O=C(COc1ccccc1)N1CCC[C@]2(C[C@H](OCC3CC3)CO2)C1 | 8.68
CN(CCCc1ccccc1)C(=O)c1cn2c(n1)CNCC2 | -52.4
CNc1nc(C(=O)N2CCC3(CCCN(C)C3=O)C2)cs1 (stereo unspecified) | -8.57
O=C1NCCCCC1Sc1nnc(C2CC2)n1C1CC1 (stereo unspecified) | -6
CCOC(C)c1nc(CN2CCN(Cc3cccnc3)CC2)cs1 (stereo unspecified) | 3.59
O=C1OCCN1CCc1nc(-c2cc3c4c(c2)CC(=O)N4CCC3)cs1 | -7.1
Cc1ccc(S(=O)(=O)N(CC2CCOC2)C2CC2)cc1N(C)C (stereo unspecified) | -9.77
O=C(c1ccco1)N1CCCC2(CCN(CCN3CCCC3)C2=O)C1 (stereo unspecified) | -4.73
CS(=O)(=O)c1ccc(C(=O)N2CCCC(n3cccn3)C2)cc1 (stereo unspecified) | -6.98
Cc1cc(C)n(CC2CCCN2C(=O)c2cccnc2N(C)C)n1 (stereo unspecified) | -3.56
O=C(c1ccsc1)N1CC[C@H]2C[C@@H](c3nnc(C4CC4)o3)O[C@@H]2C1 | -7.36
Nc1ccc(C(=O)N2CCC(Oc3cccc(C(F)(F)F)c3)CC2)cn1 | 5.3
CN1CC[C@H]2OCC[C@@]2(C(=O)NCCc2ccccn2)C1 | 1.82
O=C(NCCCN1CCOCC1)c1ccn(COc2ccccc2)n1 | 5.5
Cc1nn(C)cc1CN(C)c1nccc(-c2cn(C)nc2C)n1 | 20.2
Cc1noc(C)c1S(=O)(=O)N1CCc2nc(C3CCNCC3)ncc2C1 | -22.9
CC(C)COC1CCN(S(=O)(=O)Cc2cccc(F)c2)CC1 | -2.11
CCc1cnc(C)nc1NCc1nc(COC)no1 | 3.24
CN(C)c1ccc(CC2CCN(c3cnccn3)C2)nn1 (stereo unspecified) | 2.97

Compound | cytotoxicity at 10 µM [%]
O=C(C1CN(CC2CCOCC2)CC12CCOCC2)N1CCOCC1 (stereo unspecified) | 7.49
Cc1nnc(NC(=O)NCc2ccc(OC(C)C)nc2)s1 | -10.4
Cn1ncc2c(N3CCCN(C(=O)c4ccsc4)CC3)ncnc21 | -10.6
CN(C)C[C@H]1C[C@H](CO)CN(C(=O)c2cc(S(N)(=O)=O)ccc2F)C1 | 11.9
Cc1cc(C)n(CC(=O)N2CCCC2c2cc3cccnc3[nH]2)n1 (stereo unspecified) | 3.94
O=C(c1cnccn1)N1CCC2(CC1)CCN(Cc1ccccn1)C2=O | 0.108
O=C(c1cc[nH]n1)N1CCN(C(c2ccccc2)C(F)(F)F)CC1 (stereo unspecified) | -6.36
CC(=O)Nc1nc(C2CCN(C(=O)C3CCC3)CC2)cs1 | -2.36
CCn1cc(S(=O)(=O)N2CCCC3(CC=CNC3=O)C2)c(C)n1 (stereo unspecified) | -7.56
O=C(c1ccnnc1)N1C[C@@H]2COC[C@]2(COCC2CC2)C1 | -73.2
CCc1noc(C(C)N2CCC(N3CCCC3)CC2)n1 (stereo unspecified) | -7.77
COCCn1cc(NC(=O)C(C)CCc2ccccc2F)ccc1=O (stereo unspecified) | -3.73
COc1cccc(-c2noc(C3CCN(CC4CCCCC4)C3)n2)c1 (stereo unspecified) | -3.44
Cc1ccc(-c2nc3c([nH]2)CCNC3C(=O)O)c2cccnc12 (stereo unspecified) | 5
Cc1cnc2n(c1=O)C(CC(=O)NCc1ccc(F)cc1)CS2 (stereo unspecified) | 6.47
COCCOc1ncccc1NCc1nc2ccccc2n1C | 5.95
O=C(NCc1ccnc(-n2cccn2)c1)C1CC(=O)N(CC2CC2)C1 (stereo unspecified) | 5.48
O=C1NC2(CCN(C(=O)c3ccccc3)CC2)CC1c1cccnc1 (stereo unspecified) | -10.9
CCN(CC)Cc1cn2c(n1)CN(C(=O)c1cc(C)on1)CC2 | 6.17
COCCc1noc(C2CCN(C(=O)Nc3cccs3)CC2)n1 | -10.6
CCS(=O)(=O)NCC1CCN(c2cnccn2)CC1 | 10.3
CCOc1nnc(CN2CCC(c3nc4ccccc4[nH]3)CC2)s1 | -1.36
O=C(CN1CCc2ccccc21)Nc1ccc(OC(F)F)cc1 | 16.8

Compound | cytotoxicity at 10 µM [%]
Cc1ccc(C(=O)N2CCC3(CC2)CC(c2ccccc2)C(=O)N3)o1 (stereo unspecified) | 11.1
CC(=O)N1CCN(c2cc(C3CCNCC3)ccn2)CC1 | 6.91
COc1ccc(-c2cc(=O)n3c(n2)CCCCC3)cc1 | -14.1
CCc1ccc(CN2CCN(C)C3(CCC(=O)N(CC4CC4)CC3)C2)o1 (stereo unspecified) | -2.77
CS(=O)(=O)NC1CCN(C(=O)c2[nH]c3ccc(Cl)cc3c2Cl)CC1 | 16.3
CN(C)c1ncc(-c2cccc(C(N)=O)c2)c(C2CNCCO2)n1 (stereo unspecified) | -2.77
Cc1ccc(Cn2c(=O)[nH]c3csnc3c2=O)cc1 | 2.93
CC(c1ccncc1)N(CCN(C)C)C(=O)Nc1ccc(Cl)c(Cl)c1 (stereo unspecified) | 7.41
COc1cc(C)cc(C(C(=O)O)N(C)Cc2ccncc2C)c1OC (stereo unspecified) | 0.231
O=C1CCC2(CCC(NCc3ccsc3)CC2)N1Cc1ccccc1 (stereo unspecified) | 3.79
CCOc1ncccc1NC(=O)N1CCC(CN2CCOCC2)CC1 | -13.6
CN1CC(=O)c2sc(NCCc3ccccc3)nc2C1 | -11
NC(=O)CCn1ccc(NC(=O)c2ccc(OCC3CC3)cc2)n1 | 5.48
Cc1cnc(CN(C)CC2CCCN2c2cccnn2)cn1 (stereo unspecified) | -0.241
Cn1cnnc1S(=O)(=O)C1CCN(S(=O)(=O)c2ccc(Cl)s2)CC1 | -4.72
CCCNC(=O)C1CCN(Cc2csc(C(C)C)n2)CC1 | -19.5
Cc1cc(C(=O)Nc2nnn[nH]2)ccc1I | -2.08
NC(=O)C1CCN(C(=O)NC2CCc3cc(Cl)ccc32)CC1 (stereo unspecified) | 1.67
Cc1cc(CN2C[C@@H]3COC[C@]3(CNC(=O)c3ccco3)C2)no1 | -71.1
CC(CNCc1ccc(Cl)c(Cl)c1)Oc1ccccn1 (stereo unspecified) | -0.291
Cn1ccnc1CN1CCCC1Cn1cccn1 (stereo unspecified) | -13.8
c1sc(C2CCCC2)nc1CN1CCn2c(nnc2C2CC2)C1 | -1.62
Cc1cc(C)c2c(c1)C(NCc1nnc3n1CCC3)CCCO2 (stereo unspecified) | -0.117

Compound | cytotoxicity at 10 µM [%]
COCC(=O)Nc1cnc(N2CCOCC2)nc1 | -10.7
O=C(NC1CCN(C2CC2)CC1)c1[nH]nc(C2CC2)c1Cl | 2.64
COC(C)(C)CNC(=O)c1cn(-c2cccc(Cl)c2F)nn1 | 8.83
CC(NCCNS(=O)(=O)c1cccc(Cl)c1)C1CCOCC1 (stereo unspecified) | -1.6
O=C(NCC(Cc1cccc(F)c1)n1cccc1)C1CC1 (stereo unspecified) | 1.22
CC(=O)N1C[C@@H]2CN(Cc3cccnc3)CCO[C@@H]2C1 | -0.271
CCN1CCc2[nH]cnc2C12CCN(C(=O)CCCn1cncn1)CC2 | -19.2
COc1ccc(-c2cnc(CN(CC(N)=O)C3CCCC3)o2)cc1 | -7.95
CN(Cc1ccsc1)C(=O)Nc1cccc(N2CCOC2=O)c1 | -12.9
CN(Cc1cccs1)C1CCC[C@@H]2CN(C(=O)c3cnccn3)C[C@H]12 (stereo partly specified) | 16.7
OC(COc1ccc(F)cc1)CN1CCC(c2ccn[nH]2)CC1 (stereo unspecified) | 0.923
Cc1cncc(C(=O)N2CCO[C@H]3[C@H](Oc4ccccn4)CC[C@@H]32)c1 | -115
CCC(C(=O)N(C)Cc1cc(COC)[nH]n1)n1cccn1 (stereo unspecified) | -5.89
O=C(c1cc(Br)ccc1-n1cnnn1)N1CCCCC1 | -1.25
Oc1ccc(CCC2CCCCN2Cc2noc(C3CC3)n2)cc1 (stereo unspecified) | 0.55
CC(C)c1nc(CN2CCCN(Cc3nnc(C4CC4)o3)CC2)no1 | -0.794
Cc1nn(C)c2cnn(Cc3ccc(C(=O)NCC4CC4)o3)c12 | 6.06
COc1ccc(-c2nc3c([nH]2)CCNC3C(=O)O)c2ccc(C)nc12 (stereo unspecified) | 0.562
COCC1N(C(=O)c2ccco2)C2CCC1(O)CC2 (stereo unspecified) | 1.4
